Source: ChEMBL document CHEMBL4811233, “Synthesis, Structure-Activity Relationships, and Antiviral Activity of Allosteric Inhibitors of Flavivirus NS2B-NS3 Protease” (J Med Chem, 2021)

How the values were obtained:
Nonstructural protein 3 = Nonstructural protein 3 (Zika virus, UniProt A0A024AXB9); assay: Inhibition Zika virus NS2B (47 to 95 residues)/NS3 (1 to 170 residues) protease expressed in Escherichia coli BL21 using 7-amino-4-methylcoumarin as substrate by fluorescence assay
How it was run: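 Single-chain NS2B(47–95)–Gly4-Ser-Gly4–NS3(1–170) enzyme at 1 nM in 20 mM HEPES pH 7.3 with 0.05% Triton X-100. Compound (1 nM–10 µM, triplicate) is preincubated 10 min before adding Bz-Nle-Lys-Lys-Arg-AMC at 20 µM. Fluorescence (Ex 360/Em 460 nm) is read every 30 s. IC50 comes from dose-response fitting of initial velocities, 3 independent experiments with SD.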

U-87 MG = assay: Cytotoxicity against human U87 cells assessed as inhibition of proliferation at 10 uM by MTT assay; type: cell-based; details: u-87mg atcc
Vero = assay: Cytotoxicity against African green monkey Vero cells assessed as inhibition of proliferation at 10 uM by MTT assay; type: cell-based; details: chlorocebus sabaeus

Nonstructural protein 3, sequence (A0A024AXB9 whole entry, the tested form may be a part): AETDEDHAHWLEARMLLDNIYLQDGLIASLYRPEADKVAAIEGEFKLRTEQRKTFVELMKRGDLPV

| SMILES | IC50 (Nonstructural protein 3) [nM] | Activity (U-87 MG) | Activity (Vero) |
| --- | --- | --- | --- |
| COc1cc(-c2ccoc2)ccc1-c1nc(OCC2CCNCC2)cnc1-c1ccc(CN)cc1 | 1900 | Non-Toxic | Non-Toxic |
| CN(C)Cc1ccc(-c2nc(OCC3CCNCC3)cnc2-c2cccnc2)cc1 | 9900 | – | – |
| CN(C)Cc1ccc(-c2nc(OCC3CCNCC3)cnc2-c2ccc(-c3ccoc3)cc2)cc1 | 1800 | – | – |
| Cc1cc(-c2nc(OCC3CCNCC3)cnc2-c2ccc(CN)cc2)ccc1-c1ccoc1 | 10600 | Non-Toxic | Non-Toxic |
| NCc1ccc(-c2ncc(OCCC3CCNCC3)nc2-c2ccc(CN)cc2)cc1 | > 10000 | – | – |
| NCc1ccc(-c2ccc(NCC3CCNCC3)nc2-c2ccc(CN)cc2)cc1 | 3700 | – | – |
| Cc1noc(C)c1-c1ccc(-c2nc(OCC3CCNCC3)cnc2-c2ccc(CN)cc2)cc1 | > 10000 | – | – |
| NCc1ccc(-c2nc(OCCC3CCNCC3)cnc2-c2ccncc2)cc1 | 1700 | – | – |
| NCc1ccc(-c2nc(N3CCC[C@@H](N)C3)c3nccn3c2-c2ccc(CN)cc2)cc1 | 3500 | – | – |
| COc1cc(CN)ccc1-c1nc(OCC2CCNCC2)cnc1-c1ccncc1 | 3500 | – | – |
| Ic1ccc(-c2ncc(OCC3CCNCC3)nc2-c2ccc(I)cc2)cc1 | 520 | – | – |
| CNCCOc1cnc(-c2ccc(CN)cc2)c(-c2ccc(-c3ccoc3)cc2)n1 | 2100 | – | – |
| NCc1ccc(-c2ncc(OCC3CCNCC3)nc2-c2ccc(CN)c(F)c2)cc1 | > 50000 | – | – |
| NCc1cccc(-c2ncc(OCC3CCNCC3)nc2-c2ccc(-c3ccoc3)cc2)c1 | 2900 | – | – |
| CN(C)Cc1ccc(-c2ncc(OCC3CCNCC3)nc2-c2ccc(CN(C)C)cc2)cc1 | 390 | – | – |
| NCc1ccc(-c2nc(OCC3CCNCC3)cnc2-c2ccc(O)cc2)cc1 | 8100 | – | – |
| NCCCOc1cnc(-c2ccc(CN)cc2)c(-c2ccc(-c3ccoc3)cc2)n1 | 1300 | – | – |
| NCc1ccc(-c2ncc(OCC3CCNCC3)nc2-c2ccc(-c3ccoc3)cc2CO)cc1 | > 10000 | Non-Toxic | Non-Toxic |
| NCc1ccc(-c2ncc(OCC3CCNCC3)nc2-c2cccc3[nH]cnc23)cc1 | 1600 | – | – |
| NCc1ccc(-c2ncc(OCC3CCNCC3)nc2-c2ccc(C(=O)N3CCOCC3)cc2)cc1 | > 10000 | Non-Toxic | Non-Toxic |
| NCc1ccc(-c2nc(N)c(OCC3CCNCC3)nc2-c2ccc(CN)cc2)cc1 | 2100 | – | – |

| SMILES | IC50 (Nonstructural protein 3) [nM] | Activity (U-87 MG) | Activity (Vero) |
| --- | --- | --- | --- |
| Cc1cc(CN)ccc1-c1ncc(OCC2CCNCC2)nc1-c1ccc(-c2ccoc2)cc1 | 2600 | – | – |
| N#Cc1cc(-c2nc(OCC3CCNCC3)cnc2-c2ccc(CN)cc2)ccc1-c1ccoc1 | 1800 | Non-Toxic | Non-Toxic |
| NCc1ccc(-c2ncc(OCC3CCNCC3)nc2-c2ccc(-n3ccnn3)cc2)cc1 | > 10000 | – | – |
| OCc1ccc(-c2ncc(OCCC3CCNCC3)nc2-c2ccc(CO)cc2)cc1 | 2100 | – | – |
| Cc1noc(C)c1-c1nc(OCC2CCNCC2)cnc1-c1ccc(CN)cc1 | 11100 | – | – |
| NCc1ccc(-c2ncc(OCC3CCNCC3)nc2-c2ccc(CN)cc2)cc1 | 620 | – | – |
| CN(C)Cc1ccc(-c2ncc(OCC3CCNCC3)nc2-c2ccc(-c3ccoc3)cc2)cc1 | 6100 | – | – |
| NCc1ccc(-c2ncc(OCC3CCNCC3)nc2-c2ccc(C(=O)N3CCCCC3)cc2)cc1 | 3500 | Non-Toxic | Non-Toxic |
| NCc1ccc(-c2ncc(OCC3CCNCC3)nc2-c2ccc(C(=O)N3CCCC3)cc2)cc1 | 13000 | Non-Toxic | Non-Toxic |
| NCc1ccc(-c2ncc(OCC3CCNCC3)nc2-c2ccc(-n3cc(CO)nn3)cc2)cc1 | > 10000 | – | – |
| NCc1ccc(-c2ncc(OCC3CCNCC3)nc2-c2cccc(C3CCOC3)c2)cc1 (stereo not given) | > 10000 | Non-Toxic | Non-Toxic |
| CC(=O)NCc1ccc(-c2ncc(OCC3CCNCC3)nc2-c2ccc(CN)cc2)cc1 | 30000 | – | – |
| NCc1ccc(-c2ncc(OCCC3CCNCC3)nc2-c2ccc(-c3ccoc3)cc2)cc1 | 1300 | – | – |
| NCc1ccc(-c2nc(N3CC[C@H](N)C3)c3nccn3c2-c2ccc(CN)cc2)cc1 | 19300 | – | – |
| CN(C)Cc1ccc(-c2nc(OCC3CCNCC3)cnc2-c2ccc(O)cc2)cc1 | 20500 | – | – |
| CC(=O)NCc1ccc(-c2ncc(OCC3CCNCC3)nc2-c2ccc(CNC(C)=O)cc2)cc1 | > 10000 | – | – |
| NCc1ccc(-c2ncc(OCC3CCNCC3)nc2-c2ccc(N3CCCC3)cc2)cc1 | 2500 | Non-Toxic | Non-Toxic |
| OCc1ccc(-c2ncc(OCC3CCNCC3)nc2-c2ccc(CO)cc2)cc1 | 510 | – | – |
| NCc1ccc(-c2ncc(OCCN3CCNCC3)nc2-c2ccc(CN)cc2)cc1 | > 10000 | – | – |
| NCc1ccc(-c2ncc(OC3CCNCC3)nc2-c2ccc(-c3ccoc3)cc2)cc1 | 1600 | – | – |
| NCc1ccc(-c2ncc(OCC3CCNCC3)nc2-c2ccc(C3CCCCC3)cc2)cc1 | 16200 | Non-Toxic | Non-Toxic |

| SMILES | IC50 (Nonstructural protein 3) [nM] | Activity (U-87 MG) | Activity (Vero) |
| --- | --- | --- | --- |
| NCc1ccc(-c2ncc(OCC3CCNCC3)nc2-c2ccc(C3CCNCC3)cc2)cc1 | 3100 | Non-Toxic | Non-Toxic |
| NCc1ccc(-c2nc(OCCN3CCNCC3)cnc2-c2ccc(-c3ccoc3)cc2)cc1 | 1800 | – | – |
| Ic1ccc(-c2ncc(OCCCC3CCNCC3)nc2-c2ccc(I)cc2)cc1 | > 10000 | – | – |
| NCc1ccc(-c2ncc(NCC3CCNCC3)nc2-c2ccc(-c3ccoc3)cc2F)cc1 | 2300 | – | – |
| NCc1ccc(-c2nc(OCC3CCNCC3)cnc2-c2ccncc2)cc1 | 320 | – | – |
| NCc1ccc(-c2ncc(OCC3CCNCC3)nc2-c2ccc(-c3ccoc3)cc2F)cc1 | 8400 | Non-Toxic | Non-Toxic |
| c1cc(-c2ccc(-c3ncc(OCC4CCNCC4)nc3-c3ccc(-c4ccoc4)cc3)cc2)co1 | 1000 | – | – |
| NCc1ccc(-c2nc(OCC3CCNCC3)c3nccn3c2-c2ccc(CN)cc2)cc1 | 9300 | – | – |
| NC(=O)c1ccc(-c2ncc(OCC3CCNCC3)nc2-c2ccc(-c3ccoc3)cc2)cc1F | 2300 | – | – |
| CC(=O)OCc1ccc(-c2ncc(OCC3CCNCC3)nc2-c2ccc(COC(C)=O)cc2)cc1 | > 10000 | – | – |
| NCc1ccc(-c2ncc(OCC3CCNCC3)nc2-c2ccc(C3=CCNCC3)cc2)cc1 | 2900 | Non-Toxic | Non-Toxic |
| NCc1ccc(-c2ncc(OCC3CCNCC3)nc2-c2ccc(C3CCOC3)cc2)cc1 (stereo not given) | 590 | Non-Toxic | Non-Toxic |
| NCc1ccc(-c2ncc(OCc3ccccc3)nc2-c2ccc(-c3ccoc3)cc2)cc1 | 3200 | – | – |
| Cc1cc(-c2ccoc2)ccc1-c1nc(OCC2CCNCC2)cnc1-c1ccc(CN)cc1 | 17100 | Non-Toxic | Non-Toxic |
| NCc1ccc(-c2ncc(OCC3CCNCC3)nc2-c2ccc(N3CCCCC3)cc2)cc1 | > 10000 | Non-Toxic | Non-Toxic |
| NCc1ccc(-c2ncc(NCC3CCNCC3)nc2C(=O)Nc2ccc(-c3ccoc3)cc2)cc1 | 1100 | – | – |
| COc1cc(-c2ncc(OCC3CCNCC3)nc2-c2ccc(-c3ccsc3)cc2)ccc1C(N)=O | 4700 | – | – |
| NCc1ccc(-c2ncc(OCC3CCNCC3)nc2-c2ccc(N3CCOCC3)cc2)cc1 | > 10000 | Non-Toxic | Non-Toxic |
| ONCc1ccc(-c2ncc(OCC3CCNCC3)nc2-c2ccc(-c3ccoc3)cc2)cc1 | 1200 | – | – |
